According to ChEMBL document CHEMBL4689842, “EUbOPEN Chemogenomics Library wave 1” (2021):

System: Fibroblast
Assay: Multiplex assay against human fibroblast
Format: toxicity, cell-based
Summary of the method: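 Hoechst33342, BioTracker Green Microtubule Cytoskeleton Dye, MitoTracker Red and Annexin V Alexa Fluor 680 were added to live cells at seeding, and imaging on a CQ1 microscope at 37°C and 5% CO2 followed compound addition. Gating by CellPathfinder machine learning separated cells into Hoechst high-intensity objects or normal cells, then normal cells into healthy, pyknosed or fragmented nuclei, then pyknosed cells into mitotic or apoptotic. Per cents of healthy-nucleus cells are reported for the tubulin, mitochondrial-mass and membrane-permeability phenotypes.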

[1] = 12 h, 1 µM, compound concentration 1 uM, replicate 1
[2] = 12 h, 1 µM, compound concentration 1 uM, replicate 2
[3] = 12 h, 10 µM, compound concentration 10 uM, replicate 1
[4] = 12 h, 10 µM, compound concentration 10 uM, replicate 2
[5] = 24 h, 1 µM, compound concentration 1 uM, replicate 1
[6] = 24 h, 1 µM, compound concentration 1 uM, replicate 2
[7] = 24 h, 10 µM, compound concentration 10 uM, replicate 1
[8] = 24 h, 10 µM, compound concentration 10 uM, replicate 2

## NC(=O)c1cccc(-c2cc(Nc3ccc(OC(F)(F)F)cc3)ncn2)c1
[1]
  Population Apoptotic (%): 80%
  Population Fragmented Nuclei (%): 30%
  Population Healthy Nuclei (%): 53%
  Population Hoechst High Intensity Objects (%): 10%
  Population Membrane Permeable-Phenotype (%): 5%
  Population Mitochondria Different-Phenotype (%): 6%
  Population Mitotic Cells (%): 20%
  Population Normal (%): 89%
  Population Pyknosed Nuclei (%): 16%
  Population Tubulin-Different-Phenotype (%): 5%
  Total Cell Count: 205
[2]
  Population Apoptotic (%): 20%
  Population Fragmented Nuclei (%): 42%
  Population Healthy Nuclei (%): 48%
  Population Hoechst High Intensity Objects (%): 39%
  Population Membrane Permeable-Phenotype (%): 11%
  Population Mitochondria Different-Phenotype (%): 23%
  Population Mitotic Cells (%): 80%
  Population Normal (%): 60%
  Population Pyknosed Nuclei (%): 9%
  Population Tubulin-Different-Phenotype (%): 3%
  Total Cell Count: 89
[3]
  Population Apoptotic (%): 69%
  Population Fragmented Nuclei (%): 20%
  Population Healthy Nuclei (%): 61%
  Population Hoechst High Intensity Objects (%): 7%
  Population Membrane Permeable-Phenotype (%): 7%
  Population Mitochondria Different-Phenotype (%): 3%
  Population Mitotic Cells (%): 30%
  Population Normal (%): 92%
  Population Pyknosed Nuclei (%): 18%
  Population Tubulin-Different-Phenotype (%): 6%
  Total Cell Count: 231
[4]
  Population Apoptotic (%): 60%
  Population Fragmented Nuclei (%): 50%
  Population Healthy Nuclei (%): 23%
  Population Hoechst High Intensity Objects (%): 39%
  Population Membrane Permeable-Phenotype (%): 0%
  Population Mitochondria Different-Phenotype (%): 44%
  Population Mitotic Cells (%): 40%
  Population Normal (%): 60%
  Population Pyknosed Nuclei (%): 26%
  Population Tubulin-Different-Phenotype (%): 33%
  Total Cell Count: 63
[5]
  Population Apoptotic (%): 60%
  Population Fragmented Nuclei (%): 26%
  Population Healthy Nuclei (%): 59%
  Population Hoechst High Intensity Objects (%): 12%
  Population Membrane Permeable-Phenotype (%): 6%
  Population Mitochondria Different-Phenotype (%): 7%
  Population Mitotic Cells (%): 39%
  Population Normal (%): 87%
  Population Pyknosed Nuclei (%): 13%
  Population Tubulin-Different-Phenotype (%): 11%
  Total Cell Count: 194
[6]
  Population Apoptotic (%): 50%
  Population Fragmented Nuclei (%): 46%
  Population Healthy Nuclei (%): 46%
  Population Hoechst High Intensity Objects (%): 26%
  Population Membrane Permeable-Phenotype (%): 12%
  Population Mitochondria Different-Phenotype (%): 16%
  Population Mitotic Cells (%): 50%
  Population Normal (%): 73%
  Population Pyknosed Nuclei (%): 6%
  Population Tubulin-Different-Phenotype (%): 12%
  Total Cell Count: 90
[7]
  Population Apoptotic (%): 55%
  Population Fragmented Nuclei (%): 26%
  Population Healthy Nuclei (%): 53%
  Population Hoechst High Intensity Objects (%): 5%
  Population Membrane Permeable-Phenotype (%): 5%
  Population Mitochondria Different-Phenotype (%): 5%
  Population Mitotic Cells (%): 44%
  Population Normal (%): 94%
  Population Pyknosed Nuclei (%): 19%
  Population Tubulin-Different-Phenotype (%): 11%
  Total Cell Count: 237
[8]
  Population Apoptotic (%): 40%
  Population Fragmented Nuclei (%): 50%
  Population Healthy Nuclei (%): 39%
  Population Hoechst High Intensity Objects (%): 31%
  Population Membrane Permeable-Phenotype (%): 21%
  Population Mitochondria Different-Phenotype (%): 31%
  Population Mitotic Cells (%): 60%
  Population Normal (%): 68%
  Population Pyknosed Nuclei (%): 10%
  Population Tubulin-Different-Phenotype (%): 57%
  Total Cell Count: 70
